TRPC4 inh – blocks the mouse TRPC4 cation channel; HEK293 TRPC4beta/mu-opioid, DAMGO-evoked Fluo4 calcium flux; active compounds read low; 300,000 compounds, 0.39% hits; B-score at 10 µM; Q9QUQ5;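 active = B-score over 3 SD under the library average, no early fluorescence shift, positive overall ratio signal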
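material = TRPC4beta/mu-opioid receptor HEK293 cell line | probe or stimulus = sequential submaximal and maximal DAMGO stimulation | compound dosing = one concentration per compound | measured by = Fluo4 Ca2+ flux fluorescence | evaluation = integrated fluorescence ratio relative to baseline, converted to per-well B score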
TRPC4 act – opens the mouse TRPC4 cation channel | Q9QUQ5 | HEK293 TRPC4beta/mu-opioid, Fluo4 calcium fluorescence; active compounds read high | B-score at 10 µM | 310,000 compounds, 0.49% hits | AID 2237;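 active = B-score above 5 SD of library B-scores, and initial fluorescence ratio not above library mean plus 5 SD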;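 also: positive B-score marks a calcium rise read as TRPC4 activation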
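system = HEK293 cells stably co-expressing mouse TRPC4beta and mu-opioid receptor | schedule = Fluo4 dye loading 45 min at room temperature, 110 s recording | measure = B-scored integrated calcium fluorescence ratio | signal = Fluo4 calcium-sensitive dye fluorescence, kinetic, 1 Hz baseline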
TRPC4 potent – allosteric potentiators of mouse TRPC4 channel; Q9QUQ5; HEK293 TRPC4beta/mu-opioid, DAMGO EC20, Fluo-4 Ca2+ flux; active compounds read high; B-score at 10 µM; 310,000 compounds, 0.42% hits;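 active = B-score of calcium response area above 5 SD of library B-scores, with initial fluorescence ratio within 5 SD of library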;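 also: B-score of integrated fluorescence ratio over time as area under calcium response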
TRPC6 inhibitor – inhibitors of mouse TRPC6 channel | HEK293-TRPC6, membrane potential dye, ACh-evoked depolarization; active compounds read low | AID 2553 | Q61143 | 310,000 compounds, 1.1% hits | B-score at 10 µM;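 active = B-score under library mean minus 3 SD, initial fluorescence not abnormally high, positive integrated signal ratio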;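 also: B-score derived from integrated fluorescence ratio over the kinetic read; more negative B-score means stronger inhibition of depolarization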
TRPC6 activator – activators of mouse TRPC6 channel; Q61143; HEK293-TRPC6 membrane potential dye fluorescence; active compounds read high; B-score at 10 µM; 310,000 compounds, 0.13% hits; AID 2550;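 active = B-score of the integrated fluorescence ratio above library mean plus 3 SD, and starting fluorescence ratio within library mean plus 5 SD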;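 also: higher score means more depolarization so channel activation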
TRPC4 sel inh 2 – second check of whether TRPC6 inhibitors also affect mouse TRPC4; shares compounds with TRPC6 inhibitor; HEK293 TRPC4/MOR, membrane potential dye fluorescence; channel activated by saturating DAMGO dose; inhibition, % at 10 µM; 920 compounds, 42% hits;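 active = compounds whose fluorescence signal differed from control wells by over 3 SD, either direction, in both duplicate plates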
TRPC4 spec – mouse TRPC4 off-target activity of TRPC6 inhibitors. activity change, negative = inhibition, % at 10 µM. 920 compounds, 61% hits. shares compounds with TRPC6 inhibitor. HEK293 TRPC4/mu-opioid, membrane potential fluorescence;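 active = rise or fall in signal beyond 3 SD of buffer-only wells in both replicate plates, either sign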;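 also: integrated kinetic ratio of fluorescence range over baseline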
HEK293 MPD ctr 2-1 – second check of TRPC6 inhibitor effects in parental HEK293 cells | AID 2779 | signal change vs control, % at 10 µM | parental HEK293 membrane potential dye fluorescence; maximal acetylcholine challenge after compound addition | 920 compounds, 31% hits | shares compounds with TRPC6 inhibitor;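 active = membrane potential signal moving either way by over 3 SD of the maximum-effect control, in both duplicate plates, meaning non-specific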
HEK293 MPD ctr-1 – parental HEK293 nonspecific activity of TRPC6 inhibitors; parental HEK293 membrane potential dye fluorescence; AID 2780; 920 compounds, 60% hits; shares compounds with TRPC6 inhibitor; membrane potential signal change, % at 10 µM;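 active = membrane potential signal shifting up or down by more than 3 SD of buffer-only wells, on both duplicate plates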
HEK293 MPD ctr-2 – counter-screen for TRPC6 modulators: effect in parental HEK293 cells | AID 488924 | membrane potential signal change, % at 10 µM | membrane potential dye fluorescence | 2,400 compounds, 51% hits | shares compounds with TRPC6 inhibitor;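 active = membrane potential signal moves up or down beyond 5 SD from buffer-only wells, on both duplicate plates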
HEK293 MPD ctr 2-2 – second counter-screen for TRPC6 modulators: effect in parental HEK293 cells | inhibition, % at 10 µM | AID 488926 | 2,400 compounds, 14% hits | shares compounds with TRPC6 inhibitor | membrane potential dye fluorescence; after compound, maximal acetylcholine stimulation;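 active = membrane potential signal drops by more than 5 SD from the mean control signal, in both duplicate plates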;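 also: plate controls were acetylcholine ECmax control wells for no effect and buffer only wells for full effect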
TRPC4/MOR mod – tests whether TRPC6 modulators also affect mouse TRPC4; shares compounds with TRPC6 inhibitor; HEK293 TRPC4/mu-opioid, membrane potential fluorescence; percent change from control (negative = decrease, positive = increase), % at 10 µM; 2,400 compounds, 69% hits;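 active = membrane potential signal moved up or down beyond 5 SD of buffer control wells, in both duplicate plates, actives on both sides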;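 also: plate controls were assay buffer wells for no effect and DAMGO maximal-effect wells for full effect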
TRPC4/MOR inh 2 – second selectivity test of TRPC6 modulators against mouse TRPC4 | shares compounds with TRPC6 inhibitor | HEK293 TRPC4/mu-opioid, membrane potential dye fluorescence; stimulated with maximal-effect DAMGO | inhibition, % at 10 µM | 2,400 compounds, 55% hits | AID 488928;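 active = drop in membrane potential signal beyond 5 SD of the control wells in both duplicate plates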;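 also: TRPC4 counter screen for TRPC6 hits run under conditions tuned for TRPC6 not TRPC4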
TRPC6 inh conf – mouse TRPC6 inhibitor confirmation. 3,300 compounds, 43% hits. HEK293-TRPC6, membrane potential dye, ACh-evoked depolarization. shares compounds with TRPC6 inhibitor. inhibition, % at 10 µM;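 active = fluorescence ratio falls more than 5 SD below the full-stimulation control mean, in both duplicate runs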;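 also: integrated fluorescence ratio of peak minus minimum over baseline after agonist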
TRPC6 act confirm – mouse TRPC6 activator confirmation; shares compounds with TRPC6 inhibitor; HEK293-TRPC6 membrane potential dye fluorescence, FDSS; activation, % at 10 µM; 2,800 compounds, 11% hits; AID 488961;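 active = ratio signal rise beyond 5 SD above unstimulated control wells' mean, seen in both duplicate runs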;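 also: plate controls were buffer EC0 wells for no effect and acetylcholine ECmax response for full effect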
Starred values were filed as active, the others as inactive; i = inactive; . = no result shown; + = active, no number. This is a sample that favours compounds with a hit; in the whole collection about 2.3% have one here.

SMILES	TRPC4 inh	TRPC4 act	TRPC4 potent	TRPC6 inhibitor	TRPC6 activator	HEK293 MPD ctr-2	HEK293 MPD ctr 2-2	TRPC4/MOR mod	TRPC4/MOR inh 2	TRPC6 inh conf	TRPC6 act confirm	others
O=C(/C=C/c1cn(CC(O)CN2CCCCC2)c2ccccc12)c1ccccc1 (stereo not given)	i	i	i	-6.4*	i	294%*	i	i	84%*	74%*	.
COc1cnc(-c2ccccn2)nc1N(C)c1ccccc1	i	i	i	-5.9*	i	-59%*	i	i	28%*	i	i
Cc1cccc(C)c1Nc1c(-c2ccc(N3CCOCC3)cc2)nc2ncccn12	i	i	i	-8*	i	-123%*	56%*	-28%*	97%*	76%*	i
CCN(CC)c1ccc(/C=N/Nc2nc3ccccc3[nH]2)cc1	i	i	i	-7.7*	i	.	.	.	.	i	i	TRPC4 sel inh 2=43%*;TRPC4 spec=-18%*;HEK293 MPD ctr 2-1=i;HEK293 MPD ctr-1=-235%*
CCN(CC)CCOC(=O)c1ccc(NC(=O)C2(c3ccccc3)CCCC2)cc1	i	i	i	-5.2*	i	125%*	i	16%*	58%*	i	.
Cc1ccc(-c2nn(-c3cccc(F)c3)cc2CNCc2cccnc2)o1	i	121*	i	-5.7*	i	i	i	41%*	85%*	i	i
COc1ccc(OC)c2c(C)cc(NCCN3CCOCC3)nc12	i	i	i	-8.9*	i	-276%*	70%*	-36%*	68%*	72%*	i
CCOc1ccc(C(=O)N2CCN(Cc3ccccc3)CC2)cc1	i	i	i	i	i	.	.	.	.	.	.
Cc1nc(-c2ccc(S(=O)(=O)Nc3ccc(Br)cc3F)cc2)co1	i	i	i	i	i	.	.	.	.	.	.
COc1ccc(CNCC(O)(c2ccc(F)cc2)c2ccc(F)cc2)cc1	i	i	i	i	i	.	.	.	.	.	.
CCOc1ccc(S(=O)(=O)Nc2ccc(C(=O)NCC(C)(C)N3CCOCC3)cc2)cc1	i	i	i	i	i	.	.	.	.	.	.
C=CCn1c(Oc2cc(C)ccc2C)nc2c1c(=O)n(C)c(=O)n2C	i	i	i	-6.2*	i	140%*	i	30%*	41%*	i	.
CCn1c2ccc(C)cc2c2nnc(NN)nc21	i	i	i	i	i	.	.	.	.	.	.

Source: PubChem
